Experimental data reported in ChEMBL document CHEMBL4138258 (ACS Med Chem Lett, 2017).
Converted amounts (≈) assume the structure as drawn. The source made the active and inactive calls.

Legend:
[1] = biological target: T1, Voltage-gated inwardly rectifying potassium channel KCNH2 (Homo sapiens, UniProt Q12809); assay: Inhibition of human ERG by patch-clamp method
[2] = Half life in human liver microsomes; assay type: ADME, microsome
Cytochrome P450 2C9 = Cytochrome P450 2C9 (Homo sapiens, UniProt P11712); assay: Inhibition of CYP2C9 (unknown origin); assay type: ADME
Cannabinoid receptor 1 = Cannabinoid receptor 1 (Rattus norvegicus, UniProt P20272); assay: Agonist activity at recombinant rat CB1 receptor expressed in HEK293 cells assessed as increase in beta arrestin recruitment measured after 2 to 3 hrs by PathHunter assay; assay type: functional, cell-based
HepG2 = assay: Cytotoxicity against human HepG2 cells up to 1000 uM; assay type: cell-based
Procedure, shortened: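 Essential Cell Function panel in live HepG2 cells, measuring several cellular parameters.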

Rattus norvegicus [3] = assay: Analgesic activity in Sprague-Dawley rat MIA-induced osteoarthritic pain model assessed as increase in paw withdrawal threshold at 3 mg/kg, po after 1 hr in presence of CB2 inverse agonist AR401733 by von Frey filaments assay; assay type: functional, organism-based
Rattus norvegicus [4] = assay: Acute toxicity in Sprague-Dawley rat assessed as lethargy at 300 mg/kg, po administered for 14 days measured on day 2 to 14 during compound dosing; assay type: organism-based; settings: in vivo, 336 h
Procedure, shortened: (§1)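 Male and female Sprague-Dawley rats in a 14-day dose-range-finding toxicity study with oral dose groups of 0, 30, 100 and 300 mg/kg. Animals were watched for clinical signs such as lethargy over the dosing period.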

Rattus norvegicus [5] = assay: Acute toxicity in Sprague-Dawley rat assessed as histopathological abnormalities at 30 to 300 mg/kg, po administered for 14 days measured during compound dosing; assay type: organism-based; settings: in vivo, 336 h
[6] = Protein binding in human plasma assessed as unbound fraction; assay type: ADME, cell-free
Salmonella typhimurium [7] = assay: Mutagenicity in Salmonella typhimurium in absence of liver S9 fraction by Ames test; assay type: toxicity, organism-based; settings: salmonella enterica subsp. enterica serovar typhimurium
[8] = Half life in rat liver microsomes; assay type: ADME, microsome
[9] = Half life in mouse liver microsomes; assay type: ADME, microsome
Salmonella typhimurium [10] = assay: Mutagenicity in Salmonella typhimurium in presence of liver S9 fraction by Ames test; assay type: toxicity, organism-based; settings: salmonella enterica subsp. enterica serovar typhimurium
[11] = biological target: T2, Cannabinoid receptor 2 (Rattus norvegicus) (UniProt Q9QZN9); assay: Agonist activity at recombinant rat CB2 receptor expressed in HEK293 cells assessed as increase in beta arrestin recruitment measured after 2 to 3 hrs by PathHunter assay relative to CP55940; assay type: functional, cell-based
T2 sequence (whole entry): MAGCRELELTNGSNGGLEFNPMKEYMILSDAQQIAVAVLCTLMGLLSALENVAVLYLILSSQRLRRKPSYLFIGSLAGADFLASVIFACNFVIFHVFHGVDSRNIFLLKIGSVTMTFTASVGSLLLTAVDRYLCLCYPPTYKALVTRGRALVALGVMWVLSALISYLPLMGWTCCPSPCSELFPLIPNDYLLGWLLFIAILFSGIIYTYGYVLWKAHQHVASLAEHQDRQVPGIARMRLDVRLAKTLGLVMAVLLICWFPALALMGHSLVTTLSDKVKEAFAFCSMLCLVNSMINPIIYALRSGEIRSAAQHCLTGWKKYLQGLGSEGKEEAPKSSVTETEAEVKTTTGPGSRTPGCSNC
Procedure, shortened: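 Beta-arrestin recruitment EC50 is the mean of three or more independent experiments (logSD < 0.4). Intrinsic activity (Emax) is expressed relative to CP-55,940 set at 100.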

Rattus norvegicus [12] = assay: Analgesic activity in Sprague-Dawley rat MIA-induced osteoarthritic pain model assessed as increase in paw withdrawal threshold at 3 mg/kg, po after 1 hr in presence of CB2 antagonist SR144528 by von Frey filaments assay; assay type: functional, organism-based
[13] = biological target: T1, Voltage-gated inwardly rectifying potassium channel KCNH2; assay: Inhibition of [3H]-astemizole binding to human ERG
Rattus norvegicus [14] = assay: Analgesic activity in po dosed Sprague-Dawley rat MIA-induced osteoarthritic pain model assessed as increase in paw withdrawal threshold after 1 hr by von Frey filaments assay; assay type: functional
Procedure, shortened: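 Von Frey paw withdrawal thresholds were read 1 h post-dose to assess late-phase hypersensitivity. ED50 was derived from the dose-response.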

Rattus norvegicus [15] = assay: Analgesic activity in Sprague-Dawley rat MIA-induced osteoarthritic pain model assessed as increase in paw withdrawal threshold at 3 mg/kg, po after 1 hr in presence of CB2 antagonist […] by von Frey filaments assay; assay type: functional, organism-based
Cannabinoid receptor 2 [16] = biological target: T3, Cannabinoid receptor 2 (Rattus norvegicus, UniProt Q9QZN9); assay: Agonist activity at recombinant rat CB2 receptor expressed in HEK293 cells assessed as increase in beta arrestin recruitment measured after 2 to 3 hrs by PathHunter assay; assay type: functional, cell-based
T3 sequence (Q9QZN9 whole entry): T2 sequence (whole entry)

Rattus norvegicus [17] = assay: Analgesic activity in Sprague-Dawley rat MIA-induced osteoarthritic pain model assessed as increase in paw withdrawal threshold at 3 mg/kg, ip administered twice daily for 5 days measured 1 hr post dose at 1 day interval for 5 days during compound dosing; assay type: functional, organism-based
Procedure, shortened: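 Rats with MIA-induced late-phase hypersensitivity were dosed IP twice daily for 5 days. Von Frey paw withdrawal thresholds were measured 1 h after the morning dose on days 1, 3 and 5.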

Cannabinoid receptor 2 [18] = biological target: Cannabinoid receptor 2 (Homo sapiens, UniProt P34972); assay: Agonist activity at recombinant human CB2 receptor expressed in HEK293 cells assessed as increase in beta arrestin recruitment measured after 2 to 3 hrs by PathHunter assay relative to CP55940; assay type: functional, cell-based
Cytochrome P450 2C19 = Cytochrome P450 2C19 (Homo sapiens, UniProt P33261); assay: Inhibition of CYP2C19 (unknown origin); assay type: ADME
[19] = Protein binding in mouse plasma assessed as unbound fraction; assay type: ADME, cell-free
Rattus norvegicus [20] = assay: Acute toxicity in Sprague-Dawley rat assessed as hematological changes at 30 to 300 mg/kg, po administered for 14 days measured during compound dosing; assay type: organism-based; settings: in vivo, 336 h
Cytochrome P450 1A2 = biological target: T4, Cytochrome P450 1A2 (Homo sapiens, UniProt P05177); assay: Inhibition of CYP1A2 (unknown origin); assay type: ADME
T4 sequence (P05177 whole entry): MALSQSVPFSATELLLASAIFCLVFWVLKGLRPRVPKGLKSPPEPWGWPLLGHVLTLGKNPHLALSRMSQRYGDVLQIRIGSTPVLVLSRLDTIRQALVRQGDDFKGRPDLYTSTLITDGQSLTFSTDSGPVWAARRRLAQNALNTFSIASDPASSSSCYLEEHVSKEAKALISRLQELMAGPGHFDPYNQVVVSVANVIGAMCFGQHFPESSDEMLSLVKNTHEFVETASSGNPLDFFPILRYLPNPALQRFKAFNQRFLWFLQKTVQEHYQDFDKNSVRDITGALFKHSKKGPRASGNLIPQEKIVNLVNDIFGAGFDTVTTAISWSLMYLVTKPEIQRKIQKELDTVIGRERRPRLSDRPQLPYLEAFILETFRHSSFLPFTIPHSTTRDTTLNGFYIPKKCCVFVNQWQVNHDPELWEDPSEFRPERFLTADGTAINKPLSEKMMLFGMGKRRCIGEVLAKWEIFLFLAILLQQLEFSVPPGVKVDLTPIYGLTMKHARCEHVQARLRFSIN

[21] = Aqueous solubility of the compound at pH 2 to 7 using solid samples; assay type: physicochemical; settings: aqueous solution
[22] = Ratio of drug level in brain to plasma in Sprague-Dawley rat at 3 mg/kg, po measured after 2 hrs; assay type: ADME, organism-based; settings: brain and plasma, read-out: BPR
[23] = biological target: T2, Cannabinoid receptor 2 (Rattus norvegicus); assay: Induction of recombinant HA-tagged rat CB2 receptor internalization expressed in CHOK1 cells at 10 uM measured after 1 hr by time-resolved flow cytometry relative to CP55940; assay type: functional, cell-based
Cytochrome P450 2D6 = Cytochrome P450 2D6 (Homo sapiens, UniProt P10635); assay: Inhibition of CYP2D6 (unknown origin); assay type: ADME
Rattus norvegicus [24] = assay: Inhibition of paw withdrawal threshold in Sprague-Dawley rat MIA-induced osteoarthritic pain model at 10 mg/kg, po measured up to 4 hrs; assay type: organism-based; settings: in vivo
[25] = Protein binding in dog plasma assessed as unbound fraction; assay type: ADME, cell-free, Canis lupus familiaris
[26] = Protein binding in monkey plasma assessed as unbound fraction; assay type: ADME, cell-free, Macaca mulatta; settings: rhesus monkey
Rattus norvegicus [27] = assay: Toxicity in Sprague-Dawley rat assessed as change in core body temperature up to 100 mg/kg, po measured after 60 mins by rectal probe method; assay type: organism-based; settings: in vivo, 1 h
Rattus norvegicus [28] = assay: Analgesic activity in Sprague-Dawley rat MIA-induced osteoarthritic pain model assessed as increase in paw withdrawal threshold at 3 mg/kg, po after 1 hr in presence of CB1 antagonist rimonabant by von Frey filaments assay; assay type: functional, organism-based
[29] = Stability of the compound; assay type: physicochemical
Cytochrome P450 3A4 = Cytochrome P450 3A4 (Homo sapiens, UniProt P08684); assay: Inhibition of CYP3A4 (unknown origin); assay type: ADME
[30] = Protein binding in rat plasma assessed as unbound fraction; assay type: ADME, cell-free
Rattus norvegicus [31] = assay: Acute toxicity in Sprague-Dawley rat assessed as lethargy at 300 mg/kg, po administered for 14 days measured on day 1 during compound dosing; assay type: organism-based; settings: in vivo, 336 h; procedure, shortened: as §1
Rattus norvegicus [32] = assay: Analgesic activity in Sprague-Dawley rat MIA-induced osteoarthritic pain model assessed as increase in paw withdrawal threshold at 3 mg/kg, ip by von Frey filaments assay; assay type: functional, organism-based
Procedure, shortened: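 Rat MIA osteoarthritis pain model, with analgesia read as von Frey paw withdrawal threshold. In blocking runs, 3 mg/kg IP agonist was combined with the CB2 antagonist AR401733 (10 mg/kg PO) or the CB1 antagonist rimonabant (10 mg/kg PO).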

Rattus norvegicus [33] = assay: Toxicity in Sprague-Dawley rat MIA-induced osteoarthritic pain model assessed as induction of tachyphylaxis at 10 mg/kg, ip administered twice daily for 5 days measured 1 hr post dose at 1 day interval for 5 days during compound dosing; assay type: organism-based; settings: in vivo
Procedure, shortened: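 MIA-treated rats were dosed IP twice daily for 5 days. Reversal of hypersensitivity was measured by von Frey paw withdrawal threshold 1 h after the morning dose on days 1, 3 and 5. Morphine was given on the same regimen for comparison.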

T1 sequence (Q12809 whole entry): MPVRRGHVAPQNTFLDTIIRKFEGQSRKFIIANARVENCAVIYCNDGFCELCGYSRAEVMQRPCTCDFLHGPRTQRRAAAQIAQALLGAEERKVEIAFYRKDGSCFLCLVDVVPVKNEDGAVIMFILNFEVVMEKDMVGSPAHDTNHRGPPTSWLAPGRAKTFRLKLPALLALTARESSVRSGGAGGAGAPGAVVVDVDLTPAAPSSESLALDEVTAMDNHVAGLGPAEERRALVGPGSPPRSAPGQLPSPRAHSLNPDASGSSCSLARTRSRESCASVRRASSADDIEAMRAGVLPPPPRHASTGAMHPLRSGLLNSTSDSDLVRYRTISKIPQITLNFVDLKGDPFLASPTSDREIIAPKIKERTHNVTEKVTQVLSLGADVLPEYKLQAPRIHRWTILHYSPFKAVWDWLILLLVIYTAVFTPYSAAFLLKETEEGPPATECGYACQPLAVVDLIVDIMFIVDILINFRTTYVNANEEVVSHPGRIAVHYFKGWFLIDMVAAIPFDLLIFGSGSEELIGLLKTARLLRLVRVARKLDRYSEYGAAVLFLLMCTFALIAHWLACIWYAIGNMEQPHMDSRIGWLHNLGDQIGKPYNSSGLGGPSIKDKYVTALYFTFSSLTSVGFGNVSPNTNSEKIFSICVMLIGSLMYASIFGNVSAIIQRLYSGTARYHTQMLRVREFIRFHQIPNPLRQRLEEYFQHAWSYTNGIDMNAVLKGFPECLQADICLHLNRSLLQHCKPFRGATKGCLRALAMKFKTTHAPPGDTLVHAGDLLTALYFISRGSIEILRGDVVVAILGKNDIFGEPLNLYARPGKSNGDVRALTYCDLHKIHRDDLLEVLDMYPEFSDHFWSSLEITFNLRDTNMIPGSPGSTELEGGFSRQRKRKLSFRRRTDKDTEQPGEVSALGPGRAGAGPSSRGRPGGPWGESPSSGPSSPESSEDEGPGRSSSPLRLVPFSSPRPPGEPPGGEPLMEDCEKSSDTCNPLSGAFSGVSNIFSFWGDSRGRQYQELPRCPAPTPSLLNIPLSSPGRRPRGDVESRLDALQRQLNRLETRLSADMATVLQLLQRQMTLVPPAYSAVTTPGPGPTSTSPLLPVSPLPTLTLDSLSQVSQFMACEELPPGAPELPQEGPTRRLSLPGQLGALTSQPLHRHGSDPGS
Chain of Cytochrome P450 2C9 (P11712 whole entry): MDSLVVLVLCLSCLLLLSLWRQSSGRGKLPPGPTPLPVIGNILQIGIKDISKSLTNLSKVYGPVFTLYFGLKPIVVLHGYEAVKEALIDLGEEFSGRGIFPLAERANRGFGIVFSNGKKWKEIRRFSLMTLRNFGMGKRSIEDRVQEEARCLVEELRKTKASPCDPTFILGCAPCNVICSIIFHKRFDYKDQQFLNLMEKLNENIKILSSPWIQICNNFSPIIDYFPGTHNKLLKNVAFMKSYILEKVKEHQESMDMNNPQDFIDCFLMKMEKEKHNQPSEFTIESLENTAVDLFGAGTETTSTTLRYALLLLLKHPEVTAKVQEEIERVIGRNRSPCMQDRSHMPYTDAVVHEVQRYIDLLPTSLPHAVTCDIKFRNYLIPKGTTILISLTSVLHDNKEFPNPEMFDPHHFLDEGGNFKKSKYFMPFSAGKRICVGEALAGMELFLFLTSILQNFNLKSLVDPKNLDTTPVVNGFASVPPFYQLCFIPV
Chain of Cytochrome P450 2D6 (P10635 whole entry): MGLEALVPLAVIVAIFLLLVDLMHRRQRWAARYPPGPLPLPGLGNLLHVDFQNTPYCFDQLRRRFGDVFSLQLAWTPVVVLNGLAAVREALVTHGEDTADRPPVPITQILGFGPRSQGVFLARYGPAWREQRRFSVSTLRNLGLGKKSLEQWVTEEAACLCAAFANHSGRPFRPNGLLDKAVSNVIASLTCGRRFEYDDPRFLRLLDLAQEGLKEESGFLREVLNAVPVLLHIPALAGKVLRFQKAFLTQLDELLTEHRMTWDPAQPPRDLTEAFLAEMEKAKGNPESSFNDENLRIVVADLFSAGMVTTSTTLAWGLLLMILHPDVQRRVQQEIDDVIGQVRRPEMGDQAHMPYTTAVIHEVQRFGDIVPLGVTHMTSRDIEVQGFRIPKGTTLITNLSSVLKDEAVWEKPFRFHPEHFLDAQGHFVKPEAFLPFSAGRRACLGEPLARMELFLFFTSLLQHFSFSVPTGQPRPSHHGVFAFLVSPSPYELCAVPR
Chain of Cannabinoid receptor 2 (Homo sapiens, UniProt P34972) (P34972 whole entry): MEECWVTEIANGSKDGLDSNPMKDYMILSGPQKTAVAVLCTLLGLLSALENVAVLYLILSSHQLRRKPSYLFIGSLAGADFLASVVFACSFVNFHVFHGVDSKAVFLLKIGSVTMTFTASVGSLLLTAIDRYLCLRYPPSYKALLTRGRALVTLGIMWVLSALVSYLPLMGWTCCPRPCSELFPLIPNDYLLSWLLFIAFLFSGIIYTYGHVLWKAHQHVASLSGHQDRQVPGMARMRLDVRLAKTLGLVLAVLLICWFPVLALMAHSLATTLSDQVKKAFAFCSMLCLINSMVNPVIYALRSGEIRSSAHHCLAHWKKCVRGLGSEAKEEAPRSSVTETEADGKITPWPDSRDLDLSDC
Chain of Cytochrome P450 2C19 (P33261 whole entry): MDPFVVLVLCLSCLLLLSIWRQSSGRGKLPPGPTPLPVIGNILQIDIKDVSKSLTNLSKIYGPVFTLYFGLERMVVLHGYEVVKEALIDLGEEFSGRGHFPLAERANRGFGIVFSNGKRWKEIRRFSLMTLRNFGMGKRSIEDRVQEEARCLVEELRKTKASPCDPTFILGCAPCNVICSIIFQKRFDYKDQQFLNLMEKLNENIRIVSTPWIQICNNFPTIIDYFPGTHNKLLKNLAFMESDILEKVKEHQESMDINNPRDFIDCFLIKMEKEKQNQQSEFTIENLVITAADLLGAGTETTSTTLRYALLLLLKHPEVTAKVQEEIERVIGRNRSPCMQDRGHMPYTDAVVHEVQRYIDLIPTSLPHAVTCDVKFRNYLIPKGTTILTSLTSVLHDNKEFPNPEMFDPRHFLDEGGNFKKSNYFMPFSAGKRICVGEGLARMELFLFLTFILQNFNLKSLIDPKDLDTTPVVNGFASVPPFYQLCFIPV
Chain of Cannabinoid receptor 1 (P20272 whole entry): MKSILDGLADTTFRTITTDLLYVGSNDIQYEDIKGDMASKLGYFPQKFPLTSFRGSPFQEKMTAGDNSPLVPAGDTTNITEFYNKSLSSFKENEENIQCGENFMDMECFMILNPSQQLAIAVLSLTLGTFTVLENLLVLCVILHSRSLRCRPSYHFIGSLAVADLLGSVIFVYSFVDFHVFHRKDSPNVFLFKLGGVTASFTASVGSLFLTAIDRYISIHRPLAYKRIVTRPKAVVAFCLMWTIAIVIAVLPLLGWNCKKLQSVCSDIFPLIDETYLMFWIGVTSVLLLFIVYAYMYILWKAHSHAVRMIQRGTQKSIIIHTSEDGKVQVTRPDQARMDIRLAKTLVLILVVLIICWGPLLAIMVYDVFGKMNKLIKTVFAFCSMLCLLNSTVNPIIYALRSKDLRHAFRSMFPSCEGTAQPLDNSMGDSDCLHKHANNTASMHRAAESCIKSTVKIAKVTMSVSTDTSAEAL
Chain of Cytochrome P450 3A4 (P08684 whole entry): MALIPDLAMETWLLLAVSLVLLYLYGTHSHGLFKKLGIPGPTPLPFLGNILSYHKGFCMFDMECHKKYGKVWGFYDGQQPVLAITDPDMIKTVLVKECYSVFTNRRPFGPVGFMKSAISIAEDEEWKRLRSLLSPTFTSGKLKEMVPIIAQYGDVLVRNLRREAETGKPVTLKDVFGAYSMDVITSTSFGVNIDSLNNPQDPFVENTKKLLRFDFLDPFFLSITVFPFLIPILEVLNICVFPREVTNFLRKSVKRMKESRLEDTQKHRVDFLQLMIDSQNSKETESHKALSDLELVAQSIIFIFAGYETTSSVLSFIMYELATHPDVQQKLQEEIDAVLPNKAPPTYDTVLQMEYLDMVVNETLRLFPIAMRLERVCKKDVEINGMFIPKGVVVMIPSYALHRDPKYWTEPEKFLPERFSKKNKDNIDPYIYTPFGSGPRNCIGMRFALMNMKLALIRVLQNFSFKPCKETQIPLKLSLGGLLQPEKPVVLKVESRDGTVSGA

With CC(C)(C)[C@@H](CO)NC(=O)c1nn(-c2c[n+]([O-])ccn2)c2c1C[C@@H]1C[C@H]21 [OLORINAB] the IC50 [1] was > 30 µM, the half-life [2] was > 1 h and the IC50 (Cytochrome P450 2C9) was > 50 µM. For the same compound, the EC50 (Cannabinoid receptor 1) was 10 to 30 µM, the Activity (HepG2) was “Non-Toxic” and the Activity (Rattus norvegicus [3]) was “inactive”. For the same compound, the Activity (Rattus norvegicus [4]) was “Non-Toxic”, the Activity (Rattus norvegicus [5]) was “Non-Toxic” and the fraction unbound [6] was 0.1 to 0.2. For the same compound, the Activity (Salmonella typhimurium [7]) was “Non-Toxic”, the half-life [8] was > 1 h and the half-life [9] was > 1 h. For the same compound, the Activity (Salmonella typhimurium [10]) was “Non-Toxic”, the Emax [11] was 100% and the Activity (Rattus norvegicus [12]) was “inactive”. For the same compound, the IC50 [13] was > 30 µM, the ED50 (Rattus norvegicus [14]) was 2.3 mg/kg and the Activity (Rattus norvegicus [15]) was “inactive”. The EC50 (Cannabinoid receptor 2 [16]) was 0.0076 µM, the Activity (Rattus norvegicus [17]) was “Active” and the Emax (Cannabinoid receptor 2 [18]) was 106%. For the same compound, the IC50 (Cytochrome P450 2C19) was > 50 µM, the fraction unbound [19] was 0.1 to 0.2 and the Activity (Rattus norvegicus [20]) was “Non-Toxic”. For the same compound, the IC50 (Cytochrome P450 1A2) was > 50 µM, the solubility thermodynamic [21] was 2000 µg/mL (≈ 5.6 mM) and the Kp at 2 h [22] was 0.04. The Activity [23] was 106%, the IC50 (Cytochrome P450 2D6) was > 50 µM and the “inhibition (INH)” value (Rattus norvegicus [24]) was “Non-Toxic”. The fraction unbound [25] was 0.1 to 0.2, the fraction unbound [26] was 0.1 to 0.2 and the Activity (Rattus norvegicus [27]) was “Non-Toxic”. The Activity (Rattus norvegicus [28]) was “inactive”, the Stability [29] was “Stable” and the IC50 (Cytochrome P450 3A4) was > 50 µM. The fraction unbound [30] was 0.1 to 0.2 and the Activity (Rattus norvegicus [31]) was “Toxic”.
With CN1CC[C@]23c4c5ccc(O)c4O[C@H]2[C@@H](O)C=C[C@H]3[C@H]1C5 [MORPHINE] the Activity (Rattus norvegicus [32]) was “Active” and the Activity (Rattus norvegicus [33]) was “Toxic”.
